This is an account of results in the array DNA melting data of Ke et al. (doi:10.1101/2024.01.08.574731).

Series [1] in a line: folding enthalpy; higher = less favourable; fluorescence melt of hairpins on a sequencing array, two-state fit. To be noted: sodium 0.088 M. The procedure, abridged:
(§1)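 Library hairpins on a sequenced MiSeq flow cell carried annealed Cy3 and quencher oligos, and their Cy3 fluorescence was imaged in 50 mM Na-HEPES pH 8.0 with 25 mM NaCl, in 2.5 °C steps up to 60 °C. Signals were normalised to Cy3 before quenching and to control constructs. Melting temperature and folding enthalpy were obtained from bootstrapped two-state fits, combined by inverse-variance weighting across four replicates, and the fitted temperatures were then raised by 9.35 °C to match UV melts.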

The nature of series [2]: melting temperature; fluorescence melt of hairpins on a sequencing array, two-state fit, raised by 9.35 °C to match UV melts. To be noted: sodium 0.088 M. The method in brief:
as §1

Turning to GCGCAGCGAAAGCTCCGC (((.(((....))).))), the folding enthalpy in series [1] was -34.1 kcal/mol. Besides, in series [2], the Tm worked out at 44.7 °C.
For the sequence GCCGTGCGAAAGCTCAGC ((.(.((....)).).)), in series [1], the folding enthalpy is -15.4 kcal/mol. In series [2], the Tm is 40.4 °C.
In the case of GATTGCGAAAGCAGCATC ((((((....)))..))), the folding enthalpy in series [1] was -9.21 kcal/mol. For the same sequence, in series [2], the Tm turned out to be 24.1 °C.
As to GGCGCCGGAAACGGCACC ((.((((....)))).)), the folding enthalpy in series [1] is -26.8 kcal/mol. In series [2], the Tm amounted to 60.5 °C.
On to GACAACGCGAAAGCGGTC (((..(((....)))))), for which the folding enthalpy in series [1] is -13.7 kcal/mol. The Tm in series [2] turned out to be 44.9 °C.
As for GGAGGCGAAAGCCAGTCC ((((((....)))..))), the folding enthalpy in series [1] is -10.6 kcal/mol. In series [2], the Tm came to 34.1 °C.
As to GGTTACGAAAGTAGACC ((((((....))).))), the folding enthalpy in series [1] was -25.3 kcal/mol. The Tm in series [2] amounted to 41.4 °C.
Consider GCGATGCGAAAGCATGGC ((.((((....)))).)), for which, in series [1], the folding enthalpy is -21.2 kcal/mol. Besides, the Tm in series [2] came out at 64.6 °C.
As to GGGAGGACGAAAGTCCCC (((..(((....)))))), the folding enthalpy in series [1] is -11.6 kcal/mol. Also, in series [2], the Tm was found to be 53.1 °C.
Turning to GACGGTGGAAACGTCGTC ((((..(....)..)))), in series [1], the folding enthalpy is -31.6 kcal/mol. Besides, in series [2], the Tm is 54.8 °C.
Take GTCGGTGGAAACGCTGAC (((.(.(....).).))): in series [1], the folding enthalpy was -20 kcal/mol. Moreover, in series [2], the Tm turned out to be 42.6 °C.
Turning to GGTCAGTCGAAAGACACC (((..(((....)))))), in series [1], the folding enthalpy is -13.3 kcal/mol. Also, the Tm in series [2] was found to be 32.9 °C.
For CATAGGAAACTATG (((((....))))), in series [1], the folding enthalpy is -14.3 kcal/mol. In addition, the Tm in series [2] is 38.4 °C.
Take GCGTATCGAAAGATTCGC (((.(((....))).))): in series [1], the folding enthalpy was -42.7 kcal/mol. Moreover, the Tm in series [2] came out at 53.9 °C.
Turning to GCAACGCGAAAGCGCCGC ((..(((....)))..)), in series [1], the folding enthalpy is -9.13 kcal/mol. For the same sequence, the Tm in series [2] was determined as 40.8 °C.
Turning to GATCGCGAAAGCGTATC ((((((....))).))), the folding enthalpy in series [1] is -15.5 kcal/mol. The Tm in series [2] is 51.8 °C.
For GAGGGTACGAAAGTACTC (((..(((....)))))), the folding enthalpy in series [1] is -11.9 kcal/mol. In series [2], the Tm is 36.9 °C.
Consider GTCTTCGGAAACAAAGAC (((((.(....).))))), for which, in series [1], the folding enthalpy is -29.7 kcal/mol. Further, in series [2], the Tm came out at 32.3 °C.
Consider GTTTTCGAAAGAAAAAC ((((((....))).))), for which, in series [1], the folding enthalpy is -15.8 kcal/mol. Further, the Tm in series [2] was determined as 39.2 °C.
Turning to GCAGCGCGAAAGCTGTGC (((..((....))..))), in series [1], the folding enthalpy is -18.8 kcal/mol. In addition, the Tm in series [2] was found to be 44.8 °C.
On the same counts, the results for GATCACGAAAGTGCAATC ((((((....)))..))) are -10 kcal/mol and 28.1 °C.
GCCGACGGAAACGCCGAC (.((.((....)).)).): in series [1], the folding enthalpy was -16.7 kcal/mol. Besides, in series [2], the Tm is 36.4 °C.
Turning to GCGACGCGAAAGCCGCGC (((..((....))..))), the folding enthalpy in series [1] was -23.6 kcal/mol. Also, in series [2], the Tm came out at 67.1 °C.
In the case of GATCAAGTAATTGATC ((((((....)))))), the folding enthalpy in series [1] was -32.1 kcal/mol. For the same sequence, in series [2], the Tm worked out at 50 °C.
Regarding GCTGTGGGAAACCACAAC (.(((((....))))).), in series [1], the folding enthalpy was -15.8 kcal/mol. Besides, the Tm in series [2] was determined as 39.2 °C.
Consider TGGTCGAAAGACCA (((((....))))), for which, in series [1], the folding enthalpy is -19.1 kcal/mol. Also, the Tm in series [2] worked out at 66.8 °C.
On the same counts, the results for GATCCAGTAATGGATC ((((((....)))))) are -34.2 kcal/mol and 58.7 °C.
The corresponding values for GATCTCTCCGAGATC ((((((...)))))) are -40.7 kcal/mol and 56.7 °C.
As for GATCTCCCCGGAGATC ((((((....)))))), the folding enthalpy in series [1] is -35.1 kcal/mol. For the same sequence, the Tm in series [2] is 57.6 °C.
In the case of GATCATTACTATGATC ((((((....)))))), in series [1], the folding enthalpy was -41.7 kcal/mol. Further, the Tm in series [2] is 48.6 °C.
For the sequence GCCCAGTCGAAAGACGGC (((..(((....)))))), the folding enthalpy in series [1] was -13.4 kcal/mol. For the same sequence, in series [2], the Tm was found to be 49.3 °C.
Consider GGGCGTCGAAAGACTCCC (((.(((....))).))), for which the folding enthalpy in series [1] was -38.3 kcal/mol. Besides, in series [2], the Tm turned out to be 53.9 °C.
The corresponding values for GTGTGGGGAAACCTGCAC (((..((....))..))) are -31.9 kcal/mol and 44.8 °C.
GTGAACGGAAACGTTCAC (((((((....))))))): in series [1], the folding enthalpy is -30 kcal/mol. Further, in series [2], the Tm was 67.8 °C.
GCACCCCGAAAGGGCTGC (((.(((....))).))): the folding enthalpy in series [1] was -24.9 kcal/mol. For the same sequence, the Tm in series [2] came out at 50 °C.
On the same counts, the results for GGATCCGAAAGGATCTCC ((((((....)))..))) are -9.17 kcal/mol and 53.6 °C.
On the same counts, the results for GAGATCCGAAAGGAGCTC (((.(((....))).))) are -44.9 kcal/mol and 60.8 °C.
